Test results from ChEMBL document CHEMBL1155459, “On-bead screening of a combinatorial fumaric acid derived peptide library yields antiplasmodial cysteine protease inhibitors with unusual peptide sequences” (J Med Chem, 2009).
Square brackets hold non-standard residues; d marks the D form. Peptide text beside a SMILES is read from it. * marks the point of attachment. Fumaroyl(AlaGlyPheOH) = C[C@H](NC(=O)/C=C/C(=O)*)C(=O)NCC(=O)N[C@@H](Cc1ccccc1)C(=O)O; Fumaroyl(GlyGlyPheOH) = O=C(/C=C/C(=O)*)NCC(=O)NCC(=O)N[C@@H](Cc1ccccc1)C(=O)O; Chg = N[C@H](C(=O)O)C1CCCCC1; Dap = NC[C@H](N)C(=O)O

Tests used:
[1] = biological target: Rhodesain (Trypanosoma brucei rhodesiense) (UniProt Q95PM0); assay: Inhibition of Trypanosoma brucei rhodesiense rhodesain after 12 hrs by fluorescence spectroscopy-based on-bead assay; design: concentration or dose not given beside the values; conditions: concentration not given here
Rhodesain (Trypanosoma brucei rhodesiense), sequence (Q95PM0 1-450): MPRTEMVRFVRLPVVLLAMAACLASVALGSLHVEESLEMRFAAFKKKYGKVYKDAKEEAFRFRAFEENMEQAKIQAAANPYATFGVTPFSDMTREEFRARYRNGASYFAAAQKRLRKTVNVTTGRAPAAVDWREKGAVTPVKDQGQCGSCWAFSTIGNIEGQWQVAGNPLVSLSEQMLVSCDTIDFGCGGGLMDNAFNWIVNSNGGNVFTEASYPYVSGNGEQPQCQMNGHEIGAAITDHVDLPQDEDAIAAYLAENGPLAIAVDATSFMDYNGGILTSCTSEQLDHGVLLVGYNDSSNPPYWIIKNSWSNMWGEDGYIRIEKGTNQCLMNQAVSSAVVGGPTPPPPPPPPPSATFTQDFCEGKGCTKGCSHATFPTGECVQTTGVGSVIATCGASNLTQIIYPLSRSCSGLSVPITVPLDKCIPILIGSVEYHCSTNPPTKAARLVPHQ
Outline: (§1)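 Library members on resin (PEGA, theoretical loading 0.40 mmol/g; added as DMSO suspension, 0.64 mM final inhibitor) preincubated with enzyme 12 h, then Cbz-Phe-Arg-AMC 40 μM added; AMC release followed by fluorescence (ex 380/em 460 nm). Kinetics compared with inhibitor-free amino-PEGA resin.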

[2] = Inhibition of Plasmodium falciparum falcipain-2 after 12 hrs by fluorescence spectroscopy-based on-bead assay; design: concentration or dose not given beside the values; conditions: concentration not given here; outline: as §1

Compound	inhibition [1] [%]	inhibition [2] [%]
CC[C@H](C)[C@H](NC(=O)[C@H](CC(N)=O)NC(=O)/C=C/C(=O)N[C@@H](C)C(=O)NCC(=O)N[C@@H](Cc1ccccc1)C(=O)O)C(=O)N[C@H](C(=O)N[C@H](C(N)=O)C(C)C)C(C)C (HELM PEPTIDE1{[C[C@H](NC(=O)/C=C/C(=O)[*:2])C(=O)NCC(=O)N[C@@H](Cc1ccccc1)C(=O)O].N.I.V.V.[am]}$$$$V2.0)	21	33
CC(C)[C@H](NC(=O)[C@@H](NC(=O)[C@H](Cc1ccccc1)NC(=O)[C@H](Cc1ccccc1)NC(=O)/C=C/C(=O)N[C@@H](C)C(=O)NCC(=O)N[C@@H](Cc1ccccc1)C(=O)O)C(C)C)C(N)=O (HELM PEPTIDE1{[C[C@H](NC(=O)/C=C/C(=O)[*:2])C(=O)NCC(=O)N[C@@H](Cc1ccccc1)C(=O)O].F.F.V.V.[am]}$$$$V2.0)	38	37
CC(=O)NC[C@H](NC(=O)/C=C/C(=O)NCC(=O)NCC(=O)N[C@@H](Cc1ccccc1)C(=O)O)C(=O)N[C@H](C(=O)N[C@H](C(=O)N[C@H](C(N)=O)C(C)C)C(C)C)C1CCCCC1 ({Fumaroyl(GlyGlyPheOH)}-[Dap](Ac)[Chg]VV-NH2)	52	52
CC(C)C[C@H](NC(=O)[C@H](CCC(N)=O)NC(=O)/C=C/C(=O)N[C@@H](C)C(=O)NCC(=O)N[C@@H](Cc1ccccc1)C(=O)O)C(=O)N[C@@H](C)C(=O)N[C@H](C(N)=O)C(C)C (HELM PEPTIDE1{[C[C@H](NC(=O)/C=C/C(=O)[*:2])C(=O)NCC(=O)N[C@@H](Cc1ccccc1)C(=O)O].Q.L.A.V.[am]}$$$$V2.0)	7	54
CC(C)[C@H](NC(=O)[C@@H](NC(=O)[C@@H](NC(=O)[C@H](CCC(N)=O)NC(=O)/C=C/C(=O)N[C@@H](C)C(=O)NCC(=O)N[C@@H](Cc1ccccc1)C(=O)O)C1CCCCC1)C(C)C)C(N)=O (HELM PEPTIDE1{[C[C@H](NC(=O)/C=C/C(=O)[*:2])C(=O)NCC(=O)N[C@@H](Cc1ccccc1)C(=O)O].Q.[O=C([C@@H](N[*:1])C1CCCCC1)[*:2]].V.V.[am]}$$$$V2.0)	43	47
CC(=O)NC[C@H](NC(=O)/C=C/C(=O)N[C@@H](C)C(=O)NCC(=O)N[C@@H](Cc1ccccc1)C(=O)O)C(=O)N[C@@H](Cc1ccccc1)C(=O)N[C@@H](C)C(=O)N[C@H](C(N)=O)C(C)C (HELM PEPTIDE1{[C[C@H](NC(=O)/C=C/C(=O)[*:2])C(=O)NCC(=O)N[C@@H](Cc1ccccc1)C(=O)O].[O=C([C@H](CN[*:3])N[*:1])[*:2]].F.A.V.[am]}|PEPTIDE2{[ac]}$PEPTIDE1,PEPTIDE2,2:R3-1:R2$$$V2.0)	17	13
CC[C@H](C)[C@H](NC(=O)[C@H](CC(N)=O)NC(=O)/C=C/C(=O)NCC(=O)NCC(=O)N[C@@H](Cc1ccccc1)C(=O)O)C(=O)N[C@@H](C)C(=O)N[C@H](C(N)=O)C(C)C (HELM PEPTIDE1{[O=C(/C=C/C(=O)[*:2])NCC(=O)NCC(=O)N[C@@H](Cc1ccccc1)C(=O)O].N.I.A.V.[am]}$$$$V2.0)	55	63
CC(C)[C@H](NC(=O)[C@@H](NC(=O)[C@@H](NC(=O)[C@H](Cc1ccccc1)NC(=O)/C=C/C(=O)NCC(=O)NCC(=O)N[C@@H](Cc1ccccc1)C(=O)O)C1CCCCC1)C(C)C)C(N)=O (HELM PEPTIDE1{[O=C(/C=C/C(=O)[*:2])NCC(=O)NCC(=O)N[C@@H](Cc1ccccc1)C(=O)O].F.[O=C([C@@H](N[*:1])C1CCCCC1)[*:2]].V.V.[am]}$$$$V2.0)	49	48
CC(C)[C@H](NC(=O)[C@@H](NC(=O)[C@@H](NC(=O)[C@H](Cc1ccccc1)NC(=O)/C=C/C(=O)NCC(=O)NCC(=O)N[C@@H](Cc1ccccc1)C(=O)O)c1ccccc1)C(C)C)C(N)=O (HELM PEPTIDE1{[O=C(/C=C/C(=O)[*:2])NCC(=O)NCC(=O)N[C@@H](Cc1ccccc1)C(=O)O].F.[Phg].V.V.[am]}$$$$V2.0)	68	35
CC(C)[C@H](NC(=O)[C@H](C)NC(=O)[C@@H](NC(=O)[C@H](Cc1ccccc1)NC(=O)/C=C/C(=O)N[C@@H](C)C(=O)NCC(=O)N[C@@H](Cc1ccccc1)C(=O)O)C1CCCCC1)C(N)=O (HELM PEPTIDE1{[C[C@H](NC(=O)/C=C/C(=O)[*:2])C(=O)NCC(=O)N[C@@H](Cc1ccccc1)C(=O)O].F.[O=C([C@@H](N[*:1])C1CCCCC1)[*:2]].A.V.[am]}$$$$V2.0)	21	29
CC(C)C[C@H](NC(=O)[C@H](Cc1ccccc1)NC(=O)/C=C/C(=O)N[C@@H](C)C(=O)NCC(=O)N[C@@H](Cc1ccccc1)C(=O)O)C(=O)N[C@H](C(=O)N[C@H](C(N)=O)C(C)C)C(C)C (HELM PEPTIDE1{[C[C@H](NC(=O)/C=C/C(=O)[*:2])C(=O)NCC(=O)N[C@@H](Cc1ccccc1)C(=O)O].F.L.V.V.[am]}$$$$V2.0)	45	36
CC(C)C[C@H](NC(=O)[C@H](Cc1ccccc1)NC(=O)[C@H](CCC(N)=O)NC(=O)/C=C/C(=O)N[C@@H](C)C(=O)NCC(=O)N[C@@H](Cc1ccccc1)C(=O)O)C(=O)N[C@H](C(N)=O)C(C)C (HELM PEPTIDE1{[C[C@H](NC(=O)/C=C/C(=O)[*:2])C(=O)NCC(=O)N[C@@H](Cc1ccccc1)C(=O)O].Q.F.L.V.[am]}$$$$V2.0)	60	49
CC(=O)NC[C@H](NC(=O)/C=C/C(=O)NCC(=O)NCC(=O)N[C@@H](Cc1ccccc1)C(=O)O)C(=O)N[C@@H](Cc1ccccc1)C(=O)N[C@@H](CC(C)C)C(=O)N[C@H](C(N)=O)C(C)C (HELM PEPTIDE1{[O=C(/C=C/C(=O)[*:2])NCC(=O)NCC(=O)N[C@@H](Cc1ccccc1)C(=O)O].[O=C([C@H](CN[*:3])N[*:1])[*:2]].F.L.V.[am]}|PEPTIDE2{[ac]}$PEPTIDE1,PEPTIDE2,2:R3-1:R2$$$V2.0)	51	59
CC(C)C[C@H](NC(=O)[C@H](CC(N)=O)NC(=O)/C=C/C(=O)N[C@@H](C)C(=O)NCC(=O)N[C@@H](Cc1ccccc1)C(=O)O)C(=O)N[C@H](C(=O)N[C@H](C(N)=O)C(C)C)C(C)C (HELM PEPTIDE1{[C[C@H](NC(=O)/C=C/C(=O)[*:2])C(=O)NCC(=O)N[C@@H](Cc1ccccc1)C(=O)O].N.L.V.V.[am]}$$$$V2.0)	50	43
CC(C)C[C@H](NC(=O)[C@@H](NC(=O)[C@H](C)NC(=O)/C=C/C(=O)NCC(=O)NCC(=O)N[C@@H](Cc1ccccc1)C(=O)O)C1CCCCC1)C(=O)N[C@H](C(N)=O)C(C)C (HELM PEPTIDE1{[O=C(/C=C/C(=O)[*:2])NCC(=O)NCC(=O)N[C@@H](Cc1ccccc1)C(=O)O].A.[O=C([C@@H](N[*:1])C1CCCCC1)[*:2]].L.V.[am]}$$$$V2.0)	60	43
CC(=O)NC[C@H](NC(=O)/C=C/C(=O)N[C@@H](C)C(=O)NCC(=O)N[C@@H](Cc1ccccc1)C(=O)O)C(=O)N[C@H](C(=O)N[C@@H](CC(C)C)C(=O)N[C@H](C(N)=O)C(C)C)C1CCCCC1 ({Fumaroyl(AlaGlyPheOH)}-[Dap](Ac)[Chg]LV-NH2)	51	56
CC(C)[C@H](NC(=O)[C@H](C)NC(=O)[C@@H](NC(=O)[C@H](C)NC(=O)/C=C/C(=O)NCC(=O)NCC(=O)N[C@@H](Cc1ccccc1)C(=O)O)c1ccccc1)C(N)=O (HELM PEPTIDE1{[O=C(/C=C/C(=O)[*:2])NCC(=O)NCC(=O)N[C@@H](Cc1ccccc1)C(=O)O].A.[Phg].A.V.[am]}$$$$V2.0)	16	41
CC(C)[C@H](NC(=O)[C@H](C)NC(=O)[C@@H](NC(=O)[C@H](CC(N)=O)NC(=O)/C=C/C(=O)N[C@@H](C)C(=O)NCC(=O)N[C@@H](Cc1ccccc1)C(=O)O)c1ccccc1)C(N)=O (HELM PEPTIDE1{[C[C@H](NC(=O)/C=C/C(=O)[*:2])C(=O)NCC(=O)N[C@@H](Cc1ccccc1)C(=O)O].N.[Phg].A.V.[am]}$$$$V2.0)	44	35
CC(C)C[C@H](NC(=O)[C@H](Cc1ccccc1)NC(=O)[C@H](C)NC(=O)/C=C/C(=O)N[C@@H](C)C(=O)NCC(=O)N[C@@H](Cc1ccccc1)C(=O)O)C(=O)N[C@H](C(N)=O)C(C)C (HELM PEPTIDE1{[C[C@H](NC(=O)/C=C/C(=O)[*:2])C(=O)NCC(=O)N[C@@H](Cc1ccccc1)C(=O)O].A.F.L.V.[am]}$$$$V2.0)	66	57
CC(C)[C@H](NC(=O)[C@H](C)NC(=O)[C@@H](NC(=O)[C@H](C)NC(=O)/C=C/C(=O)NCC(=O)NCC(=O)N[C@@H](Cc1ccccc1)C(=O)O)C1CCCCC1)C(N)=O (HELM PEPTIDE1{[O=C(/C=C/C(=O)[*:2])NCC(=O)NCC(=O)N[C@@H](Cc1ccccc1)C(=O)O].A.[O=C([C@@H](N[*:1])C1CCCCC1)[*:2]].A.V.[am]}$$$$V2.0)	26	31
CC(C)[C@H](NC(=O)[C@@H](NC(=O)[C@@H](NC(=O)[C@H](CC(N)=O)NC(=O)/C=C/C(=O)NCC(=O)NCC(=O)N[C@@H](Cc1ccccc1)C(=O)O)c1ccccc1)C(C)C)C(N)=O (HELM PEPTIDE1{[O=C(/C=C/C(=O)[*:2])NCC(=O)NCC(=O)N[C@@H](Cc1ccccc1)C(=O)O].N.[Phg].V.V.[am]}$$$$V2.0)	45	50
CC(C)[C@H](NC(=O)[C@H](C)NC(=O)[C@H](Cc1ccccc1)NC(=O)[C@H](CCC(N)=O)NC(=O)/C=C/C(=O)NCC(=O)NCC(=O)N[C@@H](Cc1ccccc1)C(=O)O)C(N)=O (HELM PEPTIDE1{[O=C(/C=C/C(=O)[*:2])NCC(=O)NCC(=O)N[C@@H](Cc1ccccc1)C(=O)O].Q.F.A.V.[am]}$$$$V2.0)	41	54
CC(C)C[C@H](NC(=O)[C@@H](NC(=O)[C@H](CC(N)=O)NC(=O)/C=C/C(=O)NCC(=O)NCC(=O)N[C@@H](Cc1ccccc1)C(=O)O)C1CCCCC1)C(=O)N[C@H](C(N)=O)C(C)C (HELM PEPTIDE1{[O=C(/C=C/C(=O)[*:2])NCC(=O)NCC(=O)N[C@@H](Cc1ccccc1)C(=O)O].N.[O=C([C@@H](N[*:1])C1CCCCC1)[*:2]].L.V.[am]}$$$$V2.0)	69	45
